# Screens as filed in PubChem BioAssay.
# VIM-2 inhibitor: blocks Pseudomonas aeruginosa VIM-2 metallo-beta-lactamase; purified VIM-2, nitrocefin hydrolysis, epi-absorbance fluorescence; inhibition, % at 5.6 µM; 0.89% of 290,000 active;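 active means inhibition above the mean of all tested compounds plus 3 SD, cutoff set per screening run, cut at about 7.5% in these data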;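 further: red hydrolysis product quenches plate fluorescence so inhibitors raise well fluorescence; 0% = enzyme with DMSO and 100% = DMSO without enzyme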
# DNA FID counter: counter-screen for HCV NS3 helicase inhibitors: DNA intercalator displacement; 0.17% of 290,000 active; inhibition, % at 7.9 µM; DNA fluorescent intercalator displacement, fluorescence; in the data active means inhibition above about 37%;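 further: 0% = vehicle and 100% = reference compound; higher means more ethidium bromide displaced from hairpin DNA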
# IMP-1 inh-1: blocks Pseudomonas aeruginosa IMP-1 metallo-beta-lactamase | AID 1556 | purified IMP-1, nitrocefin hydrolysis, epi-absorbance fluorescence | 0.45% of 290,000 active | inhibition, % at 5.6 µM;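 active means inhibition above the mean plus 3 SD of all compounds in the same screening run, cut at about 4.5% in these data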;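 further: 0% = IMP-1 with DMSO and 100% = DMSO wells lacking enzyme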
#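 System – purified recombinant IMP-1 beta-lactamase · Input – IMP-1 dispensed at 0.2 nM · Timing – 15 min preincubation plus 25 min reaction at 25 °C · Signal – Epi-absorbance fluorescence, 480 nm excitation, 530 nm emission · Measure – percent IMP-1 inhibition derived from blank-referenced optical density · Controls – Enzyme-plus-DMSO low control, enzyme-free DMSO high control · Replication – singlicate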
# HCV NS3 hel inh: inhibitors of Hepatitis C virus NS3 helicase; AID 1800; 0.56% of 290,000 active; NS3 helicase DNA unwinding, Cy5 molecular beacon fluorescence; inhibition, % at 10.9 µM;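 active means inhibition above the mean of all tested compounds plus 3 SD, set per campaign, cut at about 35% in these data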;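 further: 0% = DMSO wells and 100% = thioflavine S control wells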
#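 Assay system – hepatitis C virus NS3 helicase domain fragment enzyme · Buffer or medium – MOPS pH 6.5, MgCl2, DTT, Tween20, BSA · Reagent – Cy5/quencher beacon DNA duplex and ATP to start · Compound – single 10.9 µM dose · Timing – 1 h at 25 °C · Technique – Cy5 beacon fluorescence read at start and 1 h · Measure – % inhibition of unwinding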
# IMP-1 inh-2: IMP-1 inhibition, counter-screen for VIM-2 inhibitors; shares compounds with VIM-2 inhibitor; purified IMP-1, nitrocefin hydrolysis, epi-absorbance fluorescence; inhibition, % at 5.6 µM; 1,300 tested, under 10 active; call rule not given here;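 further: 0% = enzyme with vehicle and 100% = vehicle without enzyme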
# VIM-2 FRET ctr: VIM-2 FRET inhibition, artifact counter-screen. shares compounds with VIM-2 inhibitor. purified VIM-2, CCF2 FRET substrate hydrolysis. inhibition, % at 5.6 µM. 23% of 1,300 active. AID 1857;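 active means inhibition above the mean of all tested compounds plus 3 SD, cut at about 19% in these data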;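 further: 0% = VIM-2 plus DMSO and 100% = no enzyme wells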
# TEM-1 inh: TEM-1 inhibition, counter-screen for VIM-2 inhibitors. shares compounds with VIM-2 inhibitor. Purified TEM-1, nitrocefin hydrolysis, epi-absorbance fluorescence. inhibition, % at 5.6 µM. 3% of 1,300 active. AID 1866;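 active means inhibition above that campaign's mean inhibition plus 3 SD, cut at about 0.46% in these data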;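 further: 0% = TEM-1 with DMSO and 100% = TEM-1 with 100 µM potassium clavulanate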
# Target sequence (P62593 whole entry, looked up): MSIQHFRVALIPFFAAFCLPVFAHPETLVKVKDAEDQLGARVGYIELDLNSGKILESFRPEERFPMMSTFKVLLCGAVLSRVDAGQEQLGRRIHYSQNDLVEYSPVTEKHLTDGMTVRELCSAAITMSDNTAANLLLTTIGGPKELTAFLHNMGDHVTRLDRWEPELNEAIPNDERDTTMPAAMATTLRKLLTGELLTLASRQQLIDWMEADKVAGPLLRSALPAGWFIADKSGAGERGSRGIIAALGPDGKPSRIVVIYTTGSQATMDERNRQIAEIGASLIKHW
# VIM-2 confirm 2: confirmation of P. aeruginosa VIM-2 metallo-beta-lactamase inhibitors. purified VIM-2, nitrocefin hydrolysis, epi-absorbance. 96% of 1,300 active. inhibition, % at 5.6 µM. AID 2187. shares compounds with VIM-2 inhibitor;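 active means inhibition of the VIM-2 beta-lactamase enzyme above about 11% from the earlier first-round screen, limit read from the data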;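 further: 0% = VIM-2 with DMSO and 100% = buffer wells without enzyme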
# The depositor's hits bear a star; . = no result given. Rows were chosen to be rich in hits. Some 1.9% of all compounds tested hit in one or more screens of this group.
SMILES,VIM-2 inhibitor,DNA FID counter,IMP-1 inh-1,HCV NS3 hel inh,IMP-1 inh-2,VIM-2 FRET ctr,TEM-1 inh,VIM-2 confirm 2
O=C(Nc1ccccc1C(=O)Nc1ccncc1)c1cccc([N+](=O)[O-])c1,13*,10,-1,0,-3,-11,-5,25*
CC(Oc1ccc2c(c1)c1ccnc3c4ccccc4c(=O)n2c13)C(=O)NCCN1CCOCC1 (configuration not stated),27*,12,-2,-79,-2,-8,-8,36*
CC1=CCC(C(=O)O)(C(=O)N/N=C/c2cccs2)C(c2ccc([N+](=O)[O-])cc2)C1 (configuration not stated),31*,-33,-4,14,-4,9,-6,7
Cc1cc(Cl)ccc1OCC(=O)NCCCn1ccnc1,-8,1,-2,2,.,.,.,.
CCN(CC)CCSc1nnc2c3cc(F)ccc3n(Cc3ccccc3)c2n1,23*,-4,-1,-13,-3,3,-6,37*
CC(=O)NCC1CCCN(C(=O)c2ccc(OC3CCN(Cc4ccccn4)CC3)cc2)C1 (configuration not stated),0,-1,-1,20,.,.,.,.
C/C(=N\O)c1ccc2[nH]ccc2c1,-1,3,-2,-3,.,.,.,.
CC(C)CCCN1C(Nc2ccccc2)=NC[C@@H]1C,0,-6,2,3,.,.,.,.
CCCc1cc(=O)oc2c3c(c4c(c12)OC(C)(C)C=C4)OC(C)C(C)C3O (configuration not stated),-2,-7,-2,-1,.,.,.,.
Cc1c(C#N)c(O)[nH]c(=O)c1N=Nc1ccc(Cl)c(C(=O)O)c1,-1,-2,-3,5,.,.,.,.
COc1ccc(-c2nnc3c4ccccc4c(C)nn23)cc1S(=O)(=O)N1CCN(CCO)CC1,27*,1,-6,-7,-3,11,-9,40*
Cc1cccc(C(=O)Nc2nnc(SCC(=O)NCc3ccco3)s2)c1,18*,-9,-1,-4,-3,37*,-7,24*
Cc1nn2c(-c3ccc(S(=O)(=O)N4CCN(CCO)CC4)o3)nnc2c2ccccc12,26*,-1,0,13,-2,8,-3,35*
Cc1ccc(NC(=O)C2CCCN(S(=O)(=O)c3ccc(-n4cnnn4)cc3)C2)cc1 (configuration not stated),0,-16,-2,-3,.,.,.,.
Cc1cc(C)n2cc(CSc3nnc(-c4ccccc4)o3)nc2n1,16*,-17,1,-22,-3,30*,-3,21*
CN1CCN(c2ccc(NC(=O)COc3ccccc3[N+](=O)[O-])cc2)CC1,45*,20,-1,4,-3,-1,-7,66*
CCN1CCN(c2cc(C)c3cc(NC(=S)NCCCN4CCc5ccccc5C4)ccc3n2)CC1,2,32,-1,-73,.,.,.,.
CCOC(=O)/C(C#N)=C(\O)c1ccc(NC(=O)c2ccc([N+](=O)[O-])cc2)cc1,-3,-7,-5,6,.,.,.,.
C(=N\Nc1ncnc2sc3c(c12)CCC3)/c1ccncc1,34*,-9,-5,8,-2,-6,-4,53*
COc1ccc2c(c1)c(=O)c(C(=O)O)c(-c1ccc3c(c1)OCO3)n2C,40*,-2,-1,1,-3,73*,-6,59*
N/C(=N/OC(=O)c1ccc(Cl)cc1)c1ncc([N+](=O)[O-])s1,-1,-1,-1,-9,.,.,.,.
CCc1ccc(NS(=O)(=O)c2ccc3oc(=O)ccc3c2)cc1,-3,-14,-3,16,.,.,.,.
Cc1cccc(-n2c(CCn3nc(C)c([N+](=O)[O-])c3C)n[nH]c2=S)c1,17*,-12,-5,-18,-4,46*,-7,30*
Cc1cc(C)c2c(N)c3ccccc3nc2n1,16*,23,-3,13,-3,-7,-6,33*
CSc1nnc(-c2sc3cc(C(F)(F)F)cnc3c2-c2ccccc2)n1C,-1,-32,-1,9,.,.,.,.
SMILES,VIM-2 inhibitor,DNA FID counter,IMP-1 inh-1,HCV NS3 hel inh,IMP-1 inh-2,VIM-2 FRET ctr,TEM-1 inh,VIM-2 confirm 2
CCSc1ccc2nnc(-c3ccc(F)cc3)n2n1,14*,-26,-2,25,-1,-4,0,24*
CCC1C/C(=C\c2cc(OC)c(OC)cc2OC)C(=O)/C(=C/c2cc(OC)c(OC)cc2OC)C1 (configuration not stated),-2,-15,-3,-25,.,.,.,.
COc1ccc(N2C(=O)CS/C2=N\C(=S)Nc2ccccc2)cc1,0,-7,-1,-9,.,.,.,.
CCc1nc(N=C(N)N)nc2ccccc12,3,1,-3,-8,.,.,.,.
Cc1cc(Cl)ccc1Oc1ccc(C(N)=O)cc1[N+](=O)[O-],1,2,-5,-2,.,.,.,.
COc1ccc(C2C(C(=O)c3cccs3)=C(O)C(=O)N2c2nnc(C)s2)cc1OC (configuration not stated),27*,4,1,10,3,-12,5.5*,8.8*
c1ccc(-c2nc(-c3ccccn3)nc(-c3ccccn3)n2)nc1,21*,-13,-1,-3,-3,-24,-6,45*
COC(=O)c1cnc2ccccc2n1,0,1,-3,0,.,.,.,.
Cc1c(C)c2ccc(OCC(=O)NC3CCN(Cc4ccccc4)CC3)c(C)c2oc1=O,21*,18,-2,-16,-3,0,-11,31*
c1ccc2c(Nc3ccc4c(c3)OCCO4)c3c(nc2c1)CCCC3,15*,24,-1,-33,-3,-5,-2,23*
CN(C)c1nnnn1-c1ccccc1Oc1ncc(C(F)(F)F)cc1Cl,-1,-14,-1,7,.,.,.,.
COc1ccc(C)cc1Nc1cc(C)nc2nc(C)nn12,26*,-17,-4,8,-2,-1,-6,40*
S=C(NCc1ccccn1)Nc1cccc(Cl)c1,-2,-1,-4,1,.,.,.,.
COC(=O)c1c(NC(=O)c2ccco2)sc2c1CC(C)(C)NC2(C)C,13*,23,1,-10,-5,3,-8,17*
COc1cccc2oc3ccc(C#CC4(N)CCCCC4)cc3c(=O)c12,15*,23,-1,-85,-3,-2,-6,20*
Cc1cc(C)cc(NC(N)=S)c1,1,0,2,-5,.,.,.,.
Cc1nn2c(NCCCn3ccnc3)cc(C(C)C)nc2c1-c1ccccc1,20*,27,-1,-53,-3,-26,-6,29*
Cc1c(OCC(=O)N(C)c2ccccc2)ccc2c3c(c(=O)oc12)CCC3,20*,-31,-1,-4,-2,-2,-12,29*
Clc1ccc2nc(N3CCNCC3)nc(-c3ccccc3)c2c1,12*,44*,2,-50,-3,-3,-6,17*
